System: MS2 coat protein
Assay: apparent Kd, MS2 coat protein; higher = weaker binding; RNA-MaP array; FMN 200 µM where present
How it was run: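 The titrant was SNAP-549-labelled MS2 coat protein, run from 0.7 or 1.5 nM in doubling steps to 3 µM. It was applied to designs transcribed by stalled E. coli RNA polymerase on Illumina sequencing-chip clusters, without ligand first and then with constant ligand, in 100 mM Tris-HCl pH 7.5, 80 mM KCl, 4 mM MgCl2, BSA, DTT, yeast tRNA and Tween-20. The apparent Kd is the median of filtered per-cluster binding-curve fits, with green signal normalised to red-channel RNA signal and control-cluster median Fmax.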

[1] = designed as: OFF switch for flavin mononucleotide, no ligand
[2] = ligand present: flavin mononucleotide, designed as: OFF switch for flavin mononucleotide
[3] = designed as: ON switch for flavin mononucleotide, no ligand
[4] = ligand present: flavin mononucleotide, designed as: ON switch for flavin mononucleotide

**Q.** For “GAGCUGACAAUAAAUAACUCAAAUACAUGAGGAUCACCCAUGUAGGAUAUGCAGUGGAAUACACUGCAGAAGGACAUAGUCAGC”, which “apparent Kd” value [1] is on record?
**A.** 13.4 nM

**Q.** And the “apparent Kd” value [2]?
**A.** 21.8 nM

**Q.** “GAGCUGCAGACAGGAUAUGAGGCCGCCAUGGUCUCAGAAGGGUCAUGUUCUACAUGAGGAUCACCCAUGUCGGACAGCUCGAAG” was tested. Which “apparent Kd” value [3] did it give?
**A.** 134 nM

**Q.** And the “apparent Kd” value [4]?
**A.** 11 nM

**Q.** For “GAGGAAAGGUAGCCCGACGUACCAGCAGAAGGGUGAUCAGACAUGAGGAUCACCCAUGUAGGAACACAGGAUAUGCAUGCACUU”, which “apparent Kd” value [3] is on record?
**A.** 80 nM

**Q.** And the “apparent Kd” value [4]?
**A.** 27.8 nM

**Q.** How did the “apparent Kd” value [1] turn out when “GAGGUGUUAGGAUAUCGGAGAUGGAGAAGAACGGGAAGAGGCGAGAAGGAACAUGAGGAUCACCCAUGUAGGUG” was run?
**A.** 433 nM

**Q.** What about the “apparent Kd” value [2] of the same sequence?
**A.** 329 nM

**Q.** What does the source list for “GAGUAGGGAGGAUAUACGUGCUCAAUCCCGGAAAGCGGGAAACAUGAGGAUCACCCAUGUAGAAGGCCCAUAAA”?
**A.** apparent Kd [1]: 82.1 nM; apparent Kd [2]: 46.4 nM

**Q.** What does the source list for “GAGUGACAUGAGGAUCACCCAUGUGAGGAUAUCGGACGGACCUAGUUAACAUCCGCCGCGAGAAGGCACAUCGG”?
**A.** apparent Kd [1]: 156 nM; apparent Kd [2]: 27 nM

**Q.** For “GAGUUAUCAGGAUAUACAUGAGGAUCACCCAUGUCGAUCAAUCCCGUGGGAACGCACUGUAGAAGGGAUGUAGU”, which “apparent Kd” value [1] is on record?
**A.** 32.5 nM

**Q.** What about the “apparent Kd” value [2] of the same sequence?
**A.** 33 nM

**Q.** What does the source list for “GAUAGGACAGAGAAGGACGUAGCUAGAGAUACUAGCAUAAAGUCCUCAACAUGAGGAUCACCCAUGUAGGAUAUCUGUCCUAUC”?
**A.** apparent Kd [1]: 6.39 nM; apparent Kd [2]: 7.13 nM

**Q.** Which results are given for “GAUAGGACAGAGAAGGACGUAGCUAGAGAUACUAGCAUAAGAACCUUUACAUGAGGAUCACCCAUGUAGGAUAUCUGUCCUAUC”?
**A.** apparent Kd [1]: 5.88 nM; apparent Kd [2]: 6.89 nM

**Q.** Which “apparent Kd” value [1] does the source give for “GAUAGGCGAGGAUAUACAUGAGGAUCACCCAUGUAAGUAAGCCUGGCUGAAACUGAAUGUAGAAGGCGCACAUU” here?
**A.** 18.4 nM

**Q.** What about the “apparent Kd” value [2] of the same sequence?
**A.** 45.1 nM

**Q.** Which results are given for “GAUCAAAACACUCCUUACACUACAUGAGGAUCACCCAUGUAGCAGGAUAUCAUUGCUCCUCGCUGUGAGAAGGGCUACGGGCGG”?
**A.** apparent Kd [1]: 8.92 nM; apparent Kd [2]: 15.6 nM

**Q.** Which results are given for “GAUCAACAUGAGGAUCACCCAUGUGAGGAUAUGUAUCAUAGAUCUUCGGAUCUAUGAUACAGAAGGCAUGUAGG”?
**A.** apparent Kd [1]: 101 nM; apparent Kd [2]: 118 nM

**Q.** With “GAUCACUGAGGAUAUACGCAGAUACAAAGUAUCUGAUUGUGACAUGAGGAUCACCCAUGUAGAAGGCAGAGGUC” as the sequence, how does the “apparent Kd” value [1] read?
**A.** 37.2 nM

**Q.** And the “apparent Kd” value [2]?
**A.** 124 nM

**Q.** Which results are given for “GAUCCACAUGAGGAUCACCCAUGUGAGGAUAUGUCCAUAUUCGGCAAAUCGGAUAUGGACAGAAGGCACACCGG”?
**A.** apparent Kd [1]: 120 nM; apparent Kd [2]: 47.4 nM

**Q.** With “GAUCUGUCGGUUGACCCAACAUGAGGAUCACCCAUGUAUGUGGAGGAUAUCUAGAUCUGCGGACGAGAGAAGGCCGCAUACGUU” as the sequence, how does the “apparent Kd” value [1] read?
**A.** 69 nM

**Q.** What about the “apparent Kd” value [2] of the same sequence?
**A.** 421 nM

**Q.** How did the “apparent Kd” value [3] turn out when “GAUGCUAUCCGAGGAUAUUCAUACCGGAAACGGACAUGAGGAUCACCCAUGUGGCGAAAGCCUUGGGAGAAGGCGGAUAGCAUC” was run?
**A.** 581 nM

**Q.** And the “apparent Kd” value [4]?
**A.** 23.4 nM

**Q.** What does the source list for “GAUGGCUUAGGAUAUCAAAGUUACCACAUGAGGAUCACCCAUGUAUGGGAGAUGGAUAAAUGAGAAGGAGGGUGUU”?
**A.** apparent Kd [1]: 174 nM; apparent Kd [2]: 133 nM

**Q.** With “GAUUCACAUGAGGAUCACCCAUGUGAGGAUAUAGUGCAGGAGGCGGAUAUCCACCUCUCUAGAAGGCACACGGG” as the sequence, how does the “apparent Kd” value [1] read?
**A.** 21.8 nM

**Q.** What about the “apparent Kd” value [2] of the same sequence?
**A.** 24.1 nM

**Q.** Which “apparent Kd” value [1] does the source give for “GAUUUAGAGCAGGAUAUCAUAGAAUUGUAUGAAUGAGAAGGGCUCACAUGAGGAUCACCCAUGUGGUCCUAGAU” here?
**A.** 21.7 nM

**Q.** What about the “apparent Kd” value [2] of the same sequence?
**A.** 132 nM

**Q.** For “GCAAAGCCUGACAUGAGGAUCACCCAUGUUAGAUUGUUAUGUCAGGAUAUUGUCUAGAACCUAGACAAGAAGGGAUGCUUUGCU”, which “apparent Kd” value [3] is on record?
**A.** 337 nM

**Q.** What about the “apparent Kd” value [4] of the same sequence?
**A.** 26.4 nM

**Q.** How did the “apparent Kd” value [1] turn out when “GCAAGAAUAGGAUAUACACCAUGUCAGCUUCUAUACAACGCACAUGAGGAUCACCCAUGUAGAAGGGUUCUCUC” was run?
**A.** 553 nM

**Q.** What about the “apparent Kd” value [2] of the same sequence?
**A.** 504 nM

**Q.** Which “apparent Kd” value [1] does the source give for “GCAAGAAUAGGAUAUACACCGUGUCAGCUUCUAUACAUCGCACAUGAGGAUCACCCAUGUAGAAGGGUUCUCUG” here?
**A.** 236 nM

**Q.** And the “apparent Kd” value [2]?
**A.** 217 nM

**Q.** “GCACAUGGCAUAGGAUAUAGAUCGAUUGUUUAAAUAGGUAGUUGGACUUAACUAGAAGGAUGAAACAUGAGGAUCACCCAUGUA” was tested. Which “apparent Kd” value [3] did it give?
**A.** 394 nM

**Q.** What about the “apparent Kd” value [4] of the same sequence?
**A.** 68 nM

**Q.** Which “apparent Kd” value [3] does the source give for “GCACAUGGCAUAGGAUAUAGUUCUAUUGUUUAAAUAGGUAGUUGGACUUAACUAGAAGGAUGUUACAUGAGGAUCACCCAUGUU” here?
**A.** 11.2 nM

**Q.** And the “apparent Kd” value [4]?
**A.** 11.3 nM

**Q.** With “GCACGACAUGUAGGAUAUCGAGCGCCGGGCGCUCGAGAAGGACAUGAGGAUCACCCAUGUAUUCUGAGUGACCGAGGUCUGUGC” as the sequence, how does the “apparent Kd” value [1] read?
**A.** 72.9 nM

**Q.** And the “apparent Kd” value [2]?
**A.** 594 nM

**Q.** Which “apparent Kd” value [3] does the source give for “GCACGAGACUAAGGAUAUGGAGUAUCUACAUUAAACAUGAGGAUCACCCAUGUAGGGAGUAUGAUUCAGAAGGUAGAGACGUGC” here?
**A.** 157 nM

**Q.** And the “apparent Kd” value [4]?
**A.** 37.3 nM

**Q.** What does the source list for “GCACGGUAAGUGAGGAUAUACCUCUGGAUACAGAGGUAGAAGGCACAUGAGGAUCACCCAUGUCUAAGCCGUGC”?
**A.** apparent Kd [1]: 17.1 nM; apparent Kd [2]: 24.1 nM

Source: the EternaBench riboswitch data
